tested on: Mycobacterium tuberculosis variant bovis BCG; assay: Antimycobacterial activity against Mycobacterium bovis BCG ATCC 35737 by resazurin dye based fluorimetric assay; assay type: functional, organism-based
Procedure, shortened: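 Resazurin microtiter method as for the bacterial panel. Mycobacteria grown in 7H9 with 10% OADC and 0.5% glycerol; for BCG, 0.05% Tween 80 replaced the glycerol. Cultures were sonicated and needle-passed to single cells. Incubation at 37°C, or 32°C for M. marinum. Fluorescence read at ex 550/em 590 nm; mean of triplicates.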

**Q.** Which IC50 does the source give for O=C1C2=C(C(=O)c3c1cnc1ccccc31)C1CCC2C1 (configuration not stated) here?
**A.** 7.9 µM

**Q.** With O=C1C2=C(C(=O)c3c1cnc1ccc(F)cc31)C1CCC2C1 (configuration not stated) as the molecule, how does the IC50 read?
**A.** 10.3 µM

**Q.** How did the IC50 turn out when O=C1C2=C(C(=O)c3c1cnc1ccc(C(F)(F)F)cc31)C1CCC2C1 (configuration not stated) was run?
**A.** 12.5 µM

**Q.** With O=C1C2=C(C(=O)c3c1cnc1cc(C(F)(F)F)ccc31)C1CCC2C1 (configuration not stated) as the molecule, how does the IC50 read?
**A.** 15 µM

**Q.** For O=C1C2=C(C(=O)c3c1cnc1cc(F)ccc31)C1CCC2C1 (configuration not stated), which IC50 is on record?
**A.** 17.4 µM

**Q.** For O=C1C2=C(C(=O)c3c1cnc1c(F)cccc31)C1CCC2C1 (configuration not stated), which IC50 is on record?
**A.** 5.03 µM

**Q.** With COc1c(N2C[C@@H]3CCCN[C@@H]3C2)c(F)cc2c(=O)c(C(=O)O)cn(C3CC3)c12 [MOXIFLOXACIN] as the molecule, how does the IC50 read?
**A.** 0.03 µM
